# A selection: hits, their analogues and other compounds. The true share with any hit is near 3.7%.
# hERG rescue: compounds protecting human hERG from proarrhythmic drug block | CHO-hERG, FluxOR thallium flux, dofetilide IC70 present | activation (rescue from dofetilide block), less the hit threshold, % at 10 µM | actives 0.51% (n = 310,000);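 active = activation above the mean of controls blocked by dofetilide plus 5 SD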;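 also: thallium influx through hERG after potassium depolarization seen as dye fluorescence rise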
# Kir21 inh: blocks the mouse Kir2.1 inward-rectifier potassium channel | HEK293-Kir2.1, FluxOR thallium flux fluorescence; stronger effect = lower value | B-score at 10 µM | actives 0.85% (n = 310,000) | AID 1672;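 active = fluorescence ratio B-score at or below minus 3 SD of library scores, with starting-brightness B-score within 2 SD, cut at about -4.2 in these data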;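 also: channel flux triggered by added potassium and thallium sulfate stimulus; B-score of peak minus minimum fluorescence over baseline after thallium stimulus; more negative B-score means stronger Kir2.1 block with less thallium influx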
# KCNK9 inh: blocks the human KCNK9 two-pore domain potassium channel; Q9NPC2; HEK293 KCNK9, FluxOR thallium flux fluorescence; stronger effect = lower value; B-score at 10 µM; actives 1.2% (n = 310,000); AID 488922;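 active = ratio B-score over 3 SD below the library mean, with starting fluorescence within 5 SD of its mean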;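 also: negative B-score means less thallium flux so channel inhibition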
# KCNQ1 act: human KCNQ1 channel potentiation or activation; CHO-K1 KCNQ1, thallium flux FluxOR fluorescence; stronger effect = higher value; B-score at 10 µM; actives 0.35% (n = 310,000);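 active = fluorescence ratio B-score, a plate-corrected score, at least three library SD, with initial intensity B-score within 5 SD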
# Target sequence (P51787 whole entry, looked up): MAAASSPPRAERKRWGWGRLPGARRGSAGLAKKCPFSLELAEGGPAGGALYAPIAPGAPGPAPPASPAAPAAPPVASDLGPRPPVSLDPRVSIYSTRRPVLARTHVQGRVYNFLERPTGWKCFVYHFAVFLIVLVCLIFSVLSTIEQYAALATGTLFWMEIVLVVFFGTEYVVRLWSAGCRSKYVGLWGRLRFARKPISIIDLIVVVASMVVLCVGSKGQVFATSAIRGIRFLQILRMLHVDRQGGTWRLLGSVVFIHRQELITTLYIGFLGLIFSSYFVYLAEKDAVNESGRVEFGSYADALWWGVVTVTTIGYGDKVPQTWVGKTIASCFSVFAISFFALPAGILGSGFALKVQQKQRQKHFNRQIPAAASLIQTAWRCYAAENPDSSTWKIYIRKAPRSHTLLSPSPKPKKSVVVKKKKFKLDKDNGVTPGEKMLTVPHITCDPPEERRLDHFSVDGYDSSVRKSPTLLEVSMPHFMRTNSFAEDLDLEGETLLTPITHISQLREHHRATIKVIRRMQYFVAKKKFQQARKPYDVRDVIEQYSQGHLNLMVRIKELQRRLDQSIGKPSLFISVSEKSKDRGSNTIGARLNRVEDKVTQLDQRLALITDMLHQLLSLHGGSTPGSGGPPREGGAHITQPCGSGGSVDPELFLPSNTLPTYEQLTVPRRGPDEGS
#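 assay system = KCNQ1-transfected CHO-K1 cells | medium = assay buffer with matched DMSO | probe or stimulus = depolarizing K+/Tl+ stimulus, K2SO4 and Tl2SO4 each 12.5 mM in 5x stock | dosing = single dose | incubation = dye 90 min, compound 20 min, room temperature | detection = kinetic FluxOR fluorescence, 10 s baseline plus 110 s post-stimulus | evaluation = ratio B score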
# KCNQ1 inh: inhibitors of human KCNQ1 potassium channel; P51787; CHO-K1 KCNQ1, FluxOR thallium flux fluorescence; stronger effect = higher value; B-score at 10 µM; actives 1.3% (n = 310,000); AID 2642;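 active = compounds whose thallium flux B-score, printed positive for inhibition, exceeds three library SD while starting fluorescence stays within three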;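 also: channel opened by potassium depolarization with thallium stimulus after 20 min compound exposure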
# KCNK3 inh: human KCNK3 channel inhibition, primary screen | O14649 | CHO-KCNK3 thallium flux, FluxOR fluorescence; stronger effect = lower value | B-score at 10 µM | actives 0.84% (n = 340,000);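 active = B-score under library mean minus 4 SD, starting fluorescence ratio at most library mean plus 5 SD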;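 also: more negative B-score means stronger inhibition of thallium flux through KCNK3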
# KCNK9 inh conf: confirmation of human KCNK9 potassium channel inhibitors; shares compounds with KCNK9 inh; HEK293 KCNK9 cells, FluxOR thallium flux fluorescence; inhibition, % at 10 µM; actives 43% (n = 4,900);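 active = thallium signal inhibited by more than 5 SD of the compound-free buffer control wells, on both duplicate plates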;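 also: 0% = assay buffer control wells without compound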
# Kir21 sel: selectivity of KCNK9 modulators against mouse Kir2.1; Kir2.1 cells, FluxOR thallium flux fluorescence; inhibition, % at 10 µM; actives 4% (n = 4,900); shares compounds with KCNK9 inh; AID 492993;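 active = thallium signal drop more than 5 SD beyond the mean of the no-compound control wells, seen in both duplicate plates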;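 also: signal is fluorescence rise after thallium addition divided by baseline fluorescence; plate controls were assay buffer only for no effect and full block by chlorpromazine control for full effect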
# HEK293 Tl ctr: second check of KCNK9 modulator effects in non-induced HEK293 cells; actives 40% (n = 4,900); inhibition, % at 10 µM; shares compounds with KCNK9 inh; AID 492997; FluxOR thallium flux;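 active = thallium signal drop beyond 5 SD of the untreated control mean, on both duplicate plates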;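 also: plate controls were buffer only IC0 wells for no effect and SID17386958 at its maximal inhibitory level for full effect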
# Starred values were filed as active, the others as inactive; i = inactive; nt = no result given.
SMILES,hERG rescue,Kir21 inh,KCNK9 inh,KCNQ1 act,KCNQ1 inh,KCNK3 inh,KCNK9 inh conf,Kir21 sel,HEK293 Tl ctr
O=C(Cc1ccccc1)Nc1cccc(-c2nnc(-c3ccco3)o2)c1,-13,0.93,i,i,i,i,nt,nt,nt
Cc1ccc(NC(=O)CNCCCN2CCOCC2)cc1S(=O)(=O)N1CCCCC1,-10,0.8,i,i,i,i,nt,nt,nt
Cc1ccc(-c2cccc(C(=O)NCc3ccccc3)n2)c2ccccc12,-13,0.83,i,i,i,i,i,i,i
O=C(Nc1ccccc1N1CCOCC1)c1cccc(F)c1,-21,0.6,i,i,i,i,nt,nt,nt
Cc1cc(C2N=C(N)Nc3nc4ccccc4n32)c(C)n1-c1ccccc1Cl (stereo not drawn),-11,-0.19,-8.7*,i,i,i,52%*,i,39%*
N#Cc1nc(Cc2cccc3ccccc23)oc1NCCCn1ccnc1,-10,-4.2,i,i,i,i,nt,nt,nt
CCOCCCNC(=S)NCCNc1nc2ccc(C)cc2cc1C#N,-8,0.64,-8.3*,i,i,i,i,i,i
CCOC(=O)c1[nH]c(C)c(C(=O)N2CCN(c3ccc(OC)cc3)CC2)c1C,-6,-0.71,i,i,i,i,nt,nt,nt
Cc1cc(=O)[nH]c(SCC(=O)N2CCC(Cc3ccccc3)CC2)n1,-5,1.6,i,i,i,i,nt,nt,nt
COc1ccc(NC(=O)NC2(C(=O)N3CCCC(C)C3)CCCCC2)cc1 (stereo not drawn),-7,0.13,i,i,i,i,nt,nt,nt
CC(=O)c1ccc(NC(=O)N2CCCC(C(=O)c3ccc4c(c3)OCO4)C2)cc1 (stereo not drawn),-14,1.3,i,i,i,i,nt,nt,nt
CN(c1ccc(OCc2ccc([N+](=O)[O-])cc2)cc1)S(=O)(=O)c1ccccc1,-11,-1.2,-8.5*,i,i,i,i,i,29%*
NC(=O)C1CCN(CC(=O)N2N=CCC2c2ccccc2)CC1 (stereo not drawn),-7,-0.32,-8.9*,i,i,i,i,i,i
Cc1ccc([N+](=O)[O-])c(OCCCN2CCCCCC2)c1,-1,0.63,i,i,i,i,nt,nt,nt
COc1ccc(Nc2nc(-c3cc4cccc(OC)c4oc3=O)cs2)cc1,-6,0.05,i,i,i,i,nt,nt,nt
CCCOc1ccc(C(CC(=O)O)NC(=O)c2sc3ccccc3c2Cl)cc1 (stereo not drawn),-9,0.15,i,i,i,i,nt,nt,nt
O=C(COC(=O)/C=C/c1cccc(Cl)c1)NC1CC1,nt,nt,nt,nt,nt,i,nt,nt,nt
Cc1cccc2nc(-c3ccccc3)nc(N[C@@H](CO)c3ccccc3)c12,-12,-0.53,-8.3*,i,i,i,50%*,i,44%*
CCCCCN(C(=O)CCC(=O)OCCOc1ccc(OCC)cc1)c1c(N)n(CCCC)c(=O)[nH]c1=O,-19,0.33,i,i,i,i,nt,nt,nt
COc1ccc(S(=O)(=O)Nc2c(C)nc3nc(C)[nH]n3c2=O)cc1,-6,0.9,i,i,i,i,i,i,i
Cc1c(NC(=O)C(C)OC(=O)CCc2c[nH]c3ccccc23)c(=O)n(-c2ccccc2)n1C (stereo not drawn),-7,0.14,i,i,i,i,nt,nt,nt
Nc1nc(-c2cccs2)c(CC(=O)O)s1,-8,-0.53,i,i,i,i,nt,nt,nt
Cc1cc(C)n(C(=O)/C(C#N)=N\Nc2ccccc2[N+](=O)[O-])n1,-21,2.1,i,i,i,i,nt,nt,nt
CCCCCCCCNC(=O)/C(C#N)=C/c1ccc(SC)cc1,-4,-0.01,i,i,i,i,i,i,i
O=C1/C(=C\c2ccc(Br)o2)SC(=Nc2ccccc2)N1c1ccccc1,-11,0.38,-8.4*,i,i,i,i,i,37%*
SMILES,hERG rescue,Kir21 inh,KCNK9 inh,KCNQ1 act,KCNQ1 inh,KCNK3 inh,KCNK9 inh conf,Kir21 sel,HEK293 Tl ctr
O=C(Cn1c(=O)n(Cc2ccco2)c(=O)c2c3c(sc21)CCCCC3)Nc1ccccc1,1,-1.4,i,i,6*,i,i,i,34%*
O=c1c2c3c(sc2n(CCN2CCCCC2)c(=O)n1Cc1ccco1)CCCCC3,-14,4.4e-16,i,i,i,i,i,i,i
O=C(Nc1c(F)cccc1F)c1ccc2c(c1)CCN2S(=O)(=O)c1ccccc1,-6,0.22,i,i,i,i,nt,nt,nt
COc1ccc(N2CCN(CC(O)COc3cc(C)ccc3C)CC2)cc1 (stereo not drawn),-9,0.75,i,i,i,i,nt,nt,nt
c1ccc2c(c1)OCC(c1csc3ncnc(N4CCCCC4)c13)O2 (stereo not drawn),-8,-0.16,-13*,i,i,i,44%*,i,32%*
Cc1cccc2nc(-c3ccccc3)nc(N3CCC(O)(c4ccc(Cl)cc4)CC3)c12,-5,-0.18,-10*,i,i,i,61%*,i,32%*
CC(C)(c1ccccc1)c1ccc(OCc2ccc(C(=O)O)o2)cc1,nt,nt,nt,nt,nt,i,nt,nt,nt
Cc1ccc(NC(=O)CN2CCc3cc4c(cc3C2)OCCCO4)cc1,-8,0.36,i,i,i,i,nt,nt,nt
Cc1ccc(OCCNC(=O)c2ccc3ccccc3n2)cc1,-12,2.2,i,i,i,i,i,i,i
O=C(CN(C1CCCCC1)S(=O)(=O)c1ccc(Cl)cc1)N1CCOCC1,-18,-0.39,i,i,i,i,nt,nt,nt
CCSc1nc(N)nc(-c2cccs2)c1C#N,-9,-0.25,i,i,i,i,nt,nt,nt
Brc1ccc(C2=Nn3cnnc3SC2)cc1,-7,-0.05,i,i,i,i,nt,nt,nt
CCn1nc(C(=O)OCC(=O)c2cc(C)n(Cc3cccs3)c2C)c2ccccc2c1=O,-17,-0.1,i,i,i,i,i,i,i
COc1ccc(C2C(C(C)=O)=C(Nc3ccccc3)CC(C)(O)C2C(C)=O)cc1OC (stereo not drawn),3,-0.26,i,i,i,i,nt,nt,nt
